Activity calls are given as the source filed them. No cut-off for these calls is given here.
Key:
Format in all cases: cell-based
[1] = target: Lysine-specific demethylase 6A (Homo sapiens) (UniProt O15550); assay: Inhibition of KDM6A in human MCF-10A cell assessed as LRRC8D gene expression at 50 nM by qRT-PCR analysis
Outline: (§1)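 MCF10A monolayers were exposed to TGFB at 2.5 ng/ml for 6 days to induce EMT, then cultured without TGFB for 10 days (MET) with compound at 50 nM or DMSO vehicle. Vehicle-only and TGFB-only arms served as references. RNA was analysed by qRT-PCR, normalised to GAPDH by 2^-ΔΔCt, and run in triplicate (mean ± SD). Significance was by unpaired t-tests with Holm-Sidak correction.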

[2] = target: Lysine-specific demethylase 6A (Homo sapiens) (UniProt O15550); assay: Inhibition of KDM6A in human MCF-10A cell assessed as ILKAP gene expression at 50 nM by qRT-PCR analysis; outline: as §1
[3] = target: Lysine-specific demethylase 6A (Homo sapiens) (UniProt O15550); assay: Inhibition of KDM6A in human MCF-10A cell assessed as THOC6 gene expression at 50 nM by qRT-PCR analysis; outline: as §1
[4] = target: Lysine-specific demethylase 6A (Homo sapiens) (UniProt O15550); assay: Inhibition of KDM6A in human MCF-10A cell assessed as FZD8 gene expression at 50 nM by qRT-PCR analysis; outline: as §1
[5] = target: Lysine-specific demethylase 6A (Homo sapiens) (UniProt O15550); assay: Inhibition of KDM6A in human MCF-10A cell assessed as ZNF232 gene expression at 50 nM by qRT-PCR analysis; outline: as §1
[6] = target: Lysine-specific demethylase 6A (Homo sapiens) (UniProt O15550); assay: Inhibition of KDM6A in human MCF-10A cell assessed as H2AFY2 gene expression at 50 nM by qRT-PCR analysis; outline: as §1
[7] = target: Lysine-specific demethylase 6A (Homo sapiens) (UniProt O15550); assay: Inhibition of KDM6A in human MCF-10A cell assessed as C60ORF14 gene expression at 50 nM by qRT-PCR analysis; outline: as §1
[8] = target: Lysine-specific demethylase 6A (Homo sapiens) (UniProt O15550); assay: Inhibition of KDM6A in human MCF-10A cell assessed as COBLL1 gene expression at 50 nM by qRT-PCR analysis; outline: as §1
[9] = target: Lysine-specific demethylase 6A (Homo sapiens) (UniProt O15550); assay: Inhibition of KDM6A in human MCF-10A cell assessed as CDK4 gene expression at 50 nM by qRT-PCR analysis; outline: as §1
[10] = target: Lysine-specific demethylase 6A (Homo sapiens) (UniProt O15550); assay: Inhibition of KDM6A in human MCF-10A cell assessed as CCNA1 gene expression at 50 nM by qRT-PCR analysis; outline: as §1
[11] = target: Lysine-specific demethylase 6A (Homo sapiens) (UniProt O15550); assay: Inhibition of KDM6A in human MCF-10A cell assessed as MAP3K9 gene expression at 50 nM by qRT-PCR analysis; outline: as §1
[12] = target: Lysine-specific demethylase 6A (Homo sapiens) (UniProt O15550); assay: Inhibition of KDM6A in human MCF-10A cell assessed as FAM60A gene expression at 50 nM by qRT-PCR analysis; outline: as §1
[13] = target: Lysine-specific demethylase 6A (Homo sapiens) (UniProt O15550); assay: Inhibition of KDM6A in human MCF-10A cell assessed as PUS3 gene expression at 50 nM by qRT-PCR analysis; outline: as §1
[14] = target: Lysine-specific demethylase 6A (Homo sapiens) (UniProt O15550); assay: Inhibition of KDM6A in human MCF-10A cell assessed as FAM117A gene expression at 50 nM by qRT-PCR analysis; outline: as §1
[15] = target: Lysine-specific demethylase 6A (Homo sapiens) (UniProt O15550); assay: Inhibition of KDM6A in human MCF-10A cell assessed as CBX4 gene expression at 50 nM by qRT-PCR analysis; outline: as §1
[16] = target: Lysine-specific demethylase 6A (Homo sapiens) (UniProt O15550); assay: Inhibition of KDM6A in human MCF-10A cell assessed as MED30 gene expression at 50 nM by qRT-PCR analysis; outline: as §1
[17] = target: Lysine-specific demethylase 6A (Homo sapiens) (UniProt O15550); assay: Inhibition of KDM6A in human MCF-10A cell assessed as vimentin expression at 50 nM by immunostaining analysis
Outline: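 MCF10A cells received TGFB (2.5 ng/ml; vehicle was 4 mM HCl with 0.1% BSA) to induce EMT, then TGFB was withdrawn in the presence of compound (50 nM) or DMSO. Cells were fixed and immunostained for vimentin and imaged by inverted fluorescence microscopy.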

[18] = target: Lysine-specific demethylase 6A (Homo sapiens) (UniProt O15550); assay: Inhibition of KDM6A in human MCF-10A cell assessed as PKP2 gene expression at 50 nM by qRT-PCR analysis; outline: as §1

Sequence of Lysine-specific demethylase 6A (Homo sapiens) (O15550 whole entry): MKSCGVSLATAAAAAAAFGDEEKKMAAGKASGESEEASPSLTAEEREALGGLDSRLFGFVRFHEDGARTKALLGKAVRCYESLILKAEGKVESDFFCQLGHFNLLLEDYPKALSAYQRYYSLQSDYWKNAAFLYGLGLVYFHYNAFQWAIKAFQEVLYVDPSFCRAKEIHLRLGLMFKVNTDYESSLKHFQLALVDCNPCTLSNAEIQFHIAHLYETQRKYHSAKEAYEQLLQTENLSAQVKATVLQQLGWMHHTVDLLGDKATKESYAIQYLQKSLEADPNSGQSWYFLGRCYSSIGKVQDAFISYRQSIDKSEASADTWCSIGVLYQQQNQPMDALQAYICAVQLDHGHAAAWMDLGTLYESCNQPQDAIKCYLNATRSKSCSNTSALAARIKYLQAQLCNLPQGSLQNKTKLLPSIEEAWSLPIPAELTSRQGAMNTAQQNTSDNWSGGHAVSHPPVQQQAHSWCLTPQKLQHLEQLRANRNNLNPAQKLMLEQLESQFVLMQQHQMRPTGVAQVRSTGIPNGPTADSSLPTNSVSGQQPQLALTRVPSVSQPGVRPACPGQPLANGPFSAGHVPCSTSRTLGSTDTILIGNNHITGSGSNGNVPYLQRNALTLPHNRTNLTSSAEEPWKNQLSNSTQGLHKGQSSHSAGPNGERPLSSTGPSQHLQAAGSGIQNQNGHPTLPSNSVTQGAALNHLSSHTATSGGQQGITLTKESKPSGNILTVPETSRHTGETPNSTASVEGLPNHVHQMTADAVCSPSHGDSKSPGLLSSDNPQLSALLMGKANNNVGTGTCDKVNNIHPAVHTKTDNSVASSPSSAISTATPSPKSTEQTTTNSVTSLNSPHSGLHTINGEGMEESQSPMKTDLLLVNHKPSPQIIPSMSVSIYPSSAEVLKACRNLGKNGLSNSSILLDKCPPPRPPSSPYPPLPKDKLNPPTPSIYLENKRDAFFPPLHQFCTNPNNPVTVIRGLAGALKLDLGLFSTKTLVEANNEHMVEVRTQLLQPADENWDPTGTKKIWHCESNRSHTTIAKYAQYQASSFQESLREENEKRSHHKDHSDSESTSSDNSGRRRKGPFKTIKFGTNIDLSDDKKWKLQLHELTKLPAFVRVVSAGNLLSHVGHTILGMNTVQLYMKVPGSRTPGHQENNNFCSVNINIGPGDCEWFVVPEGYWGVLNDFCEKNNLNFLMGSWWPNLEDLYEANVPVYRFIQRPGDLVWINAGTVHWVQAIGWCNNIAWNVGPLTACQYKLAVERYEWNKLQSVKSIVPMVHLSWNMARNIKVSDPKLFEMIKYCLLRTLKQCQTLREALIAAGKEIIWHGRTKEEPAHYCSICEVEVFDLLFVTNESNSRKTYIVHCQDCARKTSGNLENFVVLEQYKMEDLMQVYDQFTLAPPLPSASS

inhibition [1]: Active
inhibition [2]: Active
inhibition [3]: Active
inhibition [4]: Active
inhibition [5]: Active
inhibition [6]: Active
inhibition [7]: Active
inhibition [8]: Active
inhibition [9]: Active
inhibition [10]: Active
inhibition [11]: Active
inhibition [12]: Active
inhibition [13]: Active
inhibition [14]: Active
inhibition [15]: Active
inhibition [16]: Active
inhibition [17]: Active
inhibition [18]: Active
Compound: CCOC(=O)CCNc1cc(N2CCc3ccccc3CC2)nc(-c2ccccn2)n1
